In ChEMBL document CHEMBL2311343, “Investigations into the synthesis, radiofluorination and conjugation of a new [¹⁸F]fluorocyclobutyl prosthetic group and its in vitro stability using a tyrosine model system” (Bioorg Med Chem, 2013):
Values belong to the compound of their own block, whether it stands above or below them.

Tests used:
[1] = Metabolic stability in Han Wistar rat hepatocytes at 1 uM after 16 mins; format: ADME, cell-based, Hepatocyte; settings: read-out: Stability
How it was run: (§1)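 Hepatocytes isolated from Han Wistar rat liver by two-step perfusion and Percoll purification; viability by trypan blue. Incubated at 0.5×10^6 viable cells/mL in Williams' medium E + 5% FCS with 1 µM compound, shaken continuously. Aliquots taken at 2–60 min and quenched with cold methanol, frozen overnight, centrifuged. Supernatant analysed by LC-MS/MS.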

[2] = Metabolic stability in Han Wistar rat hepatocytes at 1 uM after 60 mins; format: ADME, cell-based, Hepatocyte; settings: read-out: Stability; how it was run: as §1
[3] = Metabolic stability in Han Wistar rat hepatocytes at 1 uM after 45 mins; format: ADME, cell-based, Hepatocyte; settings: read-out: Stability; how it was run: as §1
[4] = Metabolic stability in Han Wistar rat hepatocytes at 1 uM after 8 mins; format: ADME, cell-based, Hepatocyte; settings: read-out: Stability; how it was run: as §1
[5] = Metabolic stability in Han Wistar rat hepatocytes at 1 uM after 30 mins; format: ADME, cell-based, Hepatocyte; settings: read-out: Stability; how it was run: as §1
[6] = Metabolic stability in Han Wistar rat hepatocytes at 1 uM after 2 mins; format: ADME, cell-based, Hepatocyte; settings: read-out: Stability; how it was run: as §1
[7] = (§2) Stability of the compound in rat plasma at 22 MBq/mL up to 120 mins; format: ADME, cell-free; settings: read-out: Stability
How it was run: (§3)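 Radiotracer at 22 MBq/mL incubated in human or rat plasma at 37 °C; sampled at 0, 30, 60, 90 and 120 min. Proteins precipitated with MeOH and centrifuged. Supernatant analysed by radio-HPLC and by radio-TLC (BuOH/AcOH/H2O 12:3:5). Intact tracer expressed as % of the 0 min sample.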

A549 [8] = experiment: Cellular uptake in human A549 cells assessed per 1-'5 cells at 0.2 MBq after 10 mins by gamma counting; format: ADME, cell-based; settings: a549, 10 min
How it was run: (§4)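 Sub-confluent cells seeded 1–2 days earlier (A549 and DU145 in DMEM + 10% FBS; NCI-H460 in DMEM/F-12 + 10% FBS). Washed with PBS, then incubated with 0.2 MBq radiotracer per well in PBS + 0.1% BSA (8% EtOH) at 37 °C, 5% CO2, for 10, 20, 30 and 60 min. Washed, lysed in 1 M NaOH and gamma-counted. Expressed as % applied dose per 10^5 cells, decay-corrected, in triplicate.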

NCI-H460 [9] = experiment: Cellular uptake in human NCI-H460 cells at 0.2 MBq up to 60 mins by gamma counting in presence of FET; format: ADME, cell-based; settings: nci-h460, 1 h
DU-145 [10] = experiment: Cellular uptake in human DU145 cells at 0.2 MBq up to 60 mins by gamma counting in presence of FET; format: ADME, cell-based; settings: du-145, 1 h
DU-145 [11] = experiment: Cellular uptake in human DU145 cells at 0.2 MBq up to 60 mins by gamma counting in presence of L-3-FCBT; format: ADME, cell-based; settings: du-145, 1 h
NCI-H460 [12] = experiment: Cellular uptake in human NCI-H460 cells at 0.2 MBq by gamma counting; format: ADME, cell-based; settings: TDE = time-dependent effect; how it was run: as §4
A549 [13] = experiment: Cellular uptake in human A549 cells at 0.2 MBq up to 60 mins by gamma counting in presence of L-3-FCBT; format: ADME, cell-based; settings: a549, 1 h
A549 [14] = experiment: Cellular uptake in human A549 cells at 0.2 MBq up to 60 mins by gamma counting in presence of FET; format: ADME, cell-based; settings: a549, 1 h
A549 [15] = experiment: Cellular uptake in human A549 cells at 0.2 MBq by gamma counting; format: ADME, cell-based; settings: TDE = time-dependent effect; how it was run: as §4
DU-145 [16] = experiment: Cellular uptake in human DU145 cells at 0.2 MBq by gamma counting; format: ADME, cell-based; settings: TDE = time-dependent effect; how it was run: as §4
NCI-H460 [17] = experiment: Cellular uptake in human NCI-H460 cells assessed per 1-'5 cells at 0.2 MBq after 10 mins by gamma counting; format: ADME, cell-based; settings: nci-h460, 10 min; how it was run: as §4
NCI-H460 [18] = experiment: Cellular uptake in human NCI-H460 cells assessed per 1-'5 cells at 0.2 MBq after 60 mins by gamma counting; format: ADME, cell-based; settings: nci-h460, 1 h; how it was run: as §4
NCI-H460 [19] = experiment: Cellular uptake in human NCI-H460 cells at 0.2 MBq up to 60 mins by gamma counting in presence of L-3-FCBT; format: ADME, cell-based; settings: nci-h460, 1 h
DU-145 [20] = experiment: Cellular uptake in human DU145 cells assessed per 1-'5 cells at 0.2 MBq after 60 mins by gamma counting; format: ADME, cell-based; settings: du-145, 1 h; how it was run: as §4
A549 [21] = experiment: Cellular uptake in human A549 cells assessed per 1-'5 cells at 0.2 MBq after 30 mins by gamma counting; format: ADME, cell-based; settings: a549, 0.5 h; how it was run: as §4
[22] = Stability of the compound in human plasma at 22 MBq/mL up to 120 mins; format: ADME, cell-free; settings: read-out: Stability; how it was run: as §3
DU-145 [23] = experiment: Cellular uptake in human DU145 cells assessed per 1-'5 cells at 0.2 MBq after 10 mins by gamma counting; format: ADME, cell-based; settings: du-145, 10 min; how it was run: as §4
Plasma = experiment: as §2; format: ADME, cell-free; settings: 2 h; how it was run: as §3
[24] = Stability of the compound in human plasma at 22 MBq/mL after 5 mins; format: ADME, cell-free; settings: read-out: Stability
[25] = Lipophilicity, log D of the compound; format: physicochemical; settings: octanol/water
How it was run: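 Shake-flask logD, run manually in two vials. Compound (0.1 mg) in octanol saturated with 10 mM phosphate buffer pH 7.4, sonicated 3 min, shaken 4 min at 20 °C. Phases separated by centrifugation, then quantified by reversed-phase HPLC with UV at 254 nm by peak area.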

remaining at 16 min, 1 µM [1]: 98%
remaining at 1 h, 1 µM [2]: 94%
remaining at 0.75 h, 1 µM [3]: 95%
remaining at 8 min, 1 µM [4]: 99%
remaining at 0.5 h, 1 µM [5]: 97%
remaining at 2 min, 1 µM [6]: 100%
Compound: N[C@@H](Cc1ccc(O[C@H]2C[C@@H](F)C2)cc1)C(=O)O

remaining at 2 h, 22 MBq/mL [7]: > 99.9%
Drug uptake (A549 [8]): 2.8%
Drug uptake (NCI-H460 [9]): Not Active
Drug uptake (DU-145 [10]): Not Active
Drug uptake (DU-145 [11]): Not Active
Drug uptake (NCI-H460 [12]): tde
Drug uptake (A549 [13]): Not Active
Drug uptake (A549 [14]): Not Active
Drug uptake (A549 [15]): tde
Drug uptake (DU-145 [16]): tde
Drug uptake (NCI-H460 [17]): 0.7%
Drug uptake (NCI-H460 [18]): 2.1%
Drug uptake (NCI-H460 [19]): Not Active
Drug uptake (DU-145 [20]): 2.1%
Drug uptake (A549 [21]): 5.8%
remaining at 2 h, 22 MBq/mL [22]: > 99.9%
Drug uptake (DU-145 [23]): 0.7%
Compound: N[C@@H](Cc1ccc(O[C@H]2C[C@@H]([18F])C2)cc1)C(=O)O

Stability (Plasma): Stable
remaining at 2 h, 22 MBq/mL [22]: 87%
remaining at 5 min, 22 MBq/mL [24]: 95%
Compound: N[C@@H](Cc1ccc(OCC[18F])cc1)C(=O)O [FLORETYROSINE F18]

logD [25]: -1.51
Compound: N[C@@H](Cc1ccc(OCCF)cc1)C(=O)O [O-(2-FLUOROETHYL)-L-TYROSINE]
